Laboratory results from ChEMBL document CHEMBL2401736, “HCV NS5A replication complex inhibitors. Part 5: discovery of potent and pan-genotypic glycinamide cap derivatives” (Bioorg Med Chem Lett, 2013).

Tests used:
[1] = Permeability of the compound across human Caco2 cells; type: ADME, cell-based; settings: Caco-2, read-out: permeability
[2] = Metabolic stability in rat liver microsomes assessed as compound remaining after 10 mins; type: ADME, Microsome; settings: read-out: Stability
In short: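 Compound incubated with rat liver microsomes for 10 min; read-out is the percentage of parent remaining.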

Rattus norvegicus = assay: (§1) AUC (0 to 4 hrs) in rat at 5 mg/kg, po; type: ADME, organism-based, Plasma; design: time < 4 hr, dose 5 mg/kg, route oral; settings: in vivo, 4 h, BLD = below limit of detection
In short: (§2)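 Rat 4 h PK screen: 2 mg/kg IV and 5 mg/kg PO, each dose as its line states. Plasma sampled 5 times (0.17, 0.5, 1, 2 and 4 h); n = 2 rats.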

[3] = test system: Bovine viral diarrhea virus 1; assay: Antiviral activity against Bovine viral diarrhea virus by luciferase assay; type: functional, organism-based
In short: (§3)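 EC50 values are means of at least two experiments, with at most threefold variation between them.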

Hepatitis C virus [4] = assay: Antiviral activity against Hepatitis C virus genotype 1b by FRET assay; type: functional, organism-based, Hepacivirus hominis; in short: as §3
Hepatitis C virus [5] = assay: Antiviral activity against Hepatitis C virus genotype 1a by ELISA; type: functional, organism-based, Hepacivirus hominis, subtype 1a; in short: as §3
[6] = Clearance in rat at 2 mg/kg, iv after 4 hrs; type: ADME, organism-based; design: dose 2 mg/kg, route intravenous; settings: in vivo; in short: as §2
[7] = AUC (0 to 4 hrs) in rat at 2 mg/kg, iv; type: ADME, organism-based; design: time < 4 hr, dose 2 mg/kg, route intravenous; settings: plasma; in short: as §2
[8] = as §1; type: ADME, organism-based, Plasma; design: time < 4 hr, dose 5 mg/kg, route oral; settings: plasma; in short: as §2

| Papp [1] [×10⁻⁶ cm/s] | remaining at 10 min [2] [%] | AUC (Rattus norvegicus) | EC50 [3] [nM] | EC50 (Hepatitis C virus [4]) [nM] | EC50 (Hepatitis C virus [5]) [nM] | clearance [6] [mL/min/kg] | AUC(0-t) at 4 h [7] [µM·h] | AUC(0-t) at 4 h [8] [µM·h] | EC50 ([3]; Bovine viral diarrhea virus isolates and strains) [nM] | EC50 (Hepatitis C virus [4]; Hepatitis C virus, genotype 1b) [nM] | EC50 (Hepatitis C virus [5]; Hepatitis C virus, subtype 1a) [nM] | Structure (SMILES) |
| --- | --- | --- | --- | --- | --- | --- | --- | --- | --- | --- | --- | --- |
| < 1.5 | 100 | BLD | > 3330 | 0.152 | < 4.6 |  |  |  |  |  |  | CN1CCN(C(C(=O)N2CCC[C@H]2C(=O)Nc2ccc(C#Cc3ccc(NC(=O)[C@@H]4CCCN4C(=O)C(c4ccccc4)N4CCN(C)CC4)cc3)cc2)c2ccccc2)CC1 (stereo in doubt; 5i.1) |
| < 1.5 | 100 |  |  |  |  | 13.3 | 2.11 | 0.093 | > 10000 | 0.005 | 24 | CC(=O)N[C@H](C(=O)N1CCC[C@H]1C(=O)Nc1ccc(C#Cc2ccc(NC(=O)[C@@H]3CCCN3C(=O)[C@@H](NC(C)=O)c3ccccc3)cc2)cc1)c1ccccc1 |
